PfM18AAP inh-1 – PfM18AAP inhibitors, malaria aminopeptidase, primary screen, biochemical, QFRET, recombinant enzyme; H-Glu-NHMec fluorogenic cleavage; inhibition, % at 7.35 µM; 290,000 tested, 1.2% active;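 active means inhibition above the campaign mean inhibition over all tested compounds plus 3 SD, cut at about 28% in these data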;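 further: 0% = plate median of test compound wells and 100% = 2 mM ZnCl2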
VIM-2 inhibitor – VIM-2 metallo-beta-lactamase inhibitors, primary screen, biochemical, epi-absorbance readout, Pseudomonas aeruginosa enzyme; purified VIM-2, nitrocefin hydrolysis, epi-absorbance fluorescence; inhibition, % at 5.6 µM; 290,000 tested, 0.89% active;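 active means inhibition above the mean of all tested compounds plus 3 SD, cutoff set per screening run, cut at about 7.5% in these data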;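 further: red hydrolysis product quenches plate fluorescence so inhibitors raise well fluorescence; 0% = enzyme with DMSO and 100% = DMSO without enzyme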
CTSL1 counter-1 – Fasciola hepatica cathepsin L1 inhibitors, primary screen, counter-screen for PFM18AAP inhibitor project, biochemical, QFRET, fluorogenic peptide substrate. recombinant F. hepatica cathepsin L1, Z-Leu-Arg-MCA fluorescence. inhibition, % at 5.96 µM. 300,000 tested, 0.49% active. AID 1906, 2009;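 active means inhibition above the mean of all tested compounds plus 3 SD, set per screening campaign, cut at about 17% in these data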;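 further: 0% = plate median of test compound wells and 100% = 1 µM Z-Phe-Ala-diazomethylketone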
IMP-1 inh – IMP-1 metallo-beta-lactamase inhibitors, primary screen, biochemical, epi-absorbance readout, Pseudomonas aeruginosa enzyme. purified IMP-1, nitrocefin hydrolysis, epi-absorbance fluorescence. 290,000 tested, 0.45% active. inhibition, % at 5.6 µM;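 active means inhibition above the mean plus 3 SD of all compounds in the same screening run, cut at about 4.5% in these data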;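 further: 0% = IMP-1 with DMSO and 100% = DMSO wells lacking enzyme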
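System: purified IMP-1 / Input: IMP-1 dispensed at 0.2 nM / Medium: 50 mM HEPES pH 7.1, 50 µM ZnSO4, 0.05% Brij 35 / Timing: 15 min enzyme–compound preincubation, then 25 min nitrocefin reaction, 25 °C / Technique: plate fluorescence quenching by hydrolysis product, ex 480/em 530 nm / Repeats: singlicate testing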
PfM18AAP inh-2 – PfM18AAP inhibitors, malaria aminopeptidase, confirmation, biochemical, QFRET, recombinant enzyme, triplicate; shares compounds with PfM18AAP inh-1; H-Glu-NHMec fluorogenic cleavage; inhibition, % at 7.35 µM; 2,400 tested, 28% active; AID 2170, 2009;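 active means mean inhibition over replicate wells above the hit cutoff set for the earlier primary screen, cut at about 29% in these data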;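 further: 0% = median of test compound wells and 100% = 2 mM ZnCl2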
CTSL1 counter-2 – cathepsin L1 inhibitors, retest, confirmation, counter-screen for PFM18AAP inhibitor project, biochemical, QFRET, triplicate. shares compounds with PfM18AAP inh-1. inhibition, % at 5.96 µM. purified cathepsin L1, Z-Leu-Arg-MCA fluorescence. 2,400 tested, under 10 active. AID 2178, 2009;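 active means average inhibition across replicates above the hit cutoff set in the earlier primary screen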;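 further: 0% = median of test compound wells and 100% = Z-Phe-Ala-diazomethylketone 1 µM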
Target sequence (P07711 whole entry, looked up): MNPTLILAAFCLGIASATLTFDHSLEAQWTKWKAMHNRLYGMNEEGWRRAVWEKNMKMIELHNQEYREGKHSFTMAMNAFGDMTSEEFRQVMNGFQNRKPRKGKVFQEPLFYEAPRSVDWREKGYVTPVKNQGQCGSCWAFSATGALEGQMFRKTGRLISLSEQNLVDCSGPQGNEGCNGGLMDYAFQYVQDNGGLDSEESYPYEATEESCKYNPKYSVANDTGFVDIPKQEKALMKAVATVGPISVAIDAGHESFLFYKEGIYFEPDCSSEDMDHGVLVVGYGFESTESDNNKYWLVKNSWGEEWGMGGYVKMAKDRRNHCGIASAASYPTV
Numbers without * were called inactive; . = no result shown. A selection: hits, their analogues and other compounds. The true share with any hit is near 2.7%.

SMILES	PfM18AAP inh-1	VIM-2 inhibitor	CTSL1 counter-1	IMP-1 inh	PfM18AAP inh-2	CTSL1 counter-2
C=CCn1c(O)c(C(CC)=Nc2ccc3c(c2)CCC3)c(=O)[nH]c1=O	3	-4	11	-1	.	.
O=c1[nH]c(=O)n(-c2ccccc2F)c(O)c1/C=C1\C=Nc2ccccc21	42*	-4	-2	-2	41*	-2
CCN(CC)P(=S)(c1c(C)nc2ccccn12)c1c(C)nc2ccccn12	32*	0	-4	-1	-15	0
Cc1nc2ccc(P(=O)(O)O)cc2s1	50*	-2	-2	-3	9	0
O=C1CCCN1c1ccc(S(=O)(=O)O)cc1 (tested in a mixture with another compound)	80*	-4	-3	-5	79*	-4
CC[C@@H]1C=CC=CC[C@H](C)[C@@H](O)[C@@H](C)C(=O)[C@H](C)[C@@H](O)[C@H](C)C(=O)[C@H](C)[C@@H](O)[C@H](C)C=CC(=O)O[C@H]2[C@@H](C)[C@@H](CC1)O[C@@]1(CC[C@@H](C)[C@@H](C[C@H](C)O)O1)[C@@H]2C	.	.	7	.	.	.
Nc1c(C(=O)NCCN2CCOCC2)c2nc3ccccc3nc2n1Cc1ccccc1	28	-1	-1	-2	.	.
CCN(CC)c1ccc(CNCCc2ccc(F)cc2)cc1	8	-3	0	-2	.	.
CCN(CC)c1ccc(N=Cc2c(O)n(-c3ccc(OC)cc3)c(=O)[nH]c2=O)cc1	42*	-2	1	1	-35	1
Cc1cccc(N2C(=O)NC(=O)/C(=C/c3cc4c(cc3[N+](=O)[O-])OCO4)C2=O)c1	20	0	5	1	.	.
CC[C@H]1CN2CC[C@@]3(C(=O)Nc4ccccc43)[C@@H]2C[C@@H]1/C(=C\OC)C(=O)OC	.	.	1	.	.	.
O=c1[nH]sc2cc(F)ccc12	58*	-1	.	-2	37*	0
CC(C)[N+]12CCC(CC1)C(C(O)(c1ccccc1)c1ccccc1)C2 (configuration not stated)	-13	-1	0	0	.	.
O=C1NC(=O)C(=Cc2cc3c(cc2[N+](=O)[O-])OCO3)C(=O)N1	40*	0	-2	-3	-39	0
CCN1C[C@]2(OC(=O)c3ccccc3NC(C)=O)CCC(OC)C34C5C[C@H]6C(OC)[C@]5(O)[C@](O)(C[C@@H]6OC)C(C[C@@H]32)[C@H]14 (some centres not stated)	-3	1	-8	-5	.	.
O=c1c2ccccc2nc(/C=C/c2ccc(O)c(O)c2)n1-c1ccccc1	63*	0	10	-3	41*	0
CN(C)C1C(=O)C(C(N)=O)=C(O)C2(O)C(=O)C3=C(O)c4c(O)cccc4C(C)(O)C3CC12 (configuration not stated)	36*	-1	-4	0	-49	-5
CN1CCN(Cc2cn(C)c3ccccc23)CC1CCO (configuration not stated)	-4	-2	-3	0	.	.
Cc1ccccc1-n1c(O)c(C=Nc2ccc(N(C)C)cc2)c(=O)[nH]c1=O	46*	0	-1	-6	-56	6
O=c1[nH]c(=S)[nH]c(O)c1N=Nc1ccc(S(=O)(=O)N2CCOCC2)cc1	12	-2	12	-2	.	.
Cc1ccc(N=C(/N=C(\N)N[N+](=O)[O-])Nc2ccc(C)cc2)cc1	.	.	2	.	.	.
C=CCn1c(O)c(C=Nc2ccc(N(CC)CC)cc2)c(=O)[nH]c1=O	50*	-5	6	5.3*	-29	1

Screening data: PubChem, The Scripps Research Institute Molecular Screening Center
